Compound activity (PubChem)
STAT1 act: STAT1 signaling activators, primary screen, cell-based, HTS, luciferase reporter | NIH 3T3 STAT1-luciferase reporter, IFN-gamma, luminescence; 100% = IFN-gamma alone, no compound | hit rate 2.6% among 200,000 | activation (% of control), % at 5.5 µM;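 active = activation above the screen-wide mean activation plus 3 SD, cut at about 130% in these data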;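 note: raw ratio to IFN-gamma control signal so 100% means no change and 0% no light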
Mdm2 ligase inh: MDM2-luciferase reporter signal enhancers, primary screen, MDM2 E3 ligase inhibitor project, cell-based, luminescence, 1536-well; cell-based MDM2 ubiquitination luciferase reporter, 2 h; 0 = plate control, 100 = twice control, blank-subtracted; signal enhancement, % at 5 µM; hit rate 0.11% among 210,000; AID 1230, 2008; E3 ubiquitin-protein ligase Mdm2 (Homo sapiens), Q00987;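 active = signal enhancement of 30% or more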;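 note: luminescence tracks abundance of the self-degrading MDM2-luciferase fusion protein; higher signal means inhibition of MDM2 E3 ligase activity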
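Test system: stable mammalian line carrying autodegrading MDM2–luciferase fusion reporter; quantity: 2000 cells in each well; times: 4 h cell settling then 2 h compound exposure, 37 °C; detection: luminescence with SteadyLite reagent, 15 min at room temperature; evaluation: percent signal gain over controls, blank-subtracted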
NF-kB neuron act: activators of NF-kB expression in neurons, primary screen, cell-based, HTS; human neuronal cells, NF-kB reporter expression; stronger effect = higher value; fold change at 12.5 µM; hit rate 1.6% among 190,000; in the data active = fold change above about 3.3
p97 inhibitor: inhibitors of human p97 ATPase, primary screen, biochemical; Transitional endoplasmic reticulum ATPase (Homo sapiens), P55072; recombinant p97 ATPase, Kinase-Glo ATP luminescence, 3 h; inhibition, % at 8 µM; hit rate 0.42% among 220,000; AID 1481, 2009; in the data active = inhibition above about 15%;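 note: 0% = DMSO vehicle and 100% = wells lacking enzyme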
Target sequence (P55072 whole entry, looked up): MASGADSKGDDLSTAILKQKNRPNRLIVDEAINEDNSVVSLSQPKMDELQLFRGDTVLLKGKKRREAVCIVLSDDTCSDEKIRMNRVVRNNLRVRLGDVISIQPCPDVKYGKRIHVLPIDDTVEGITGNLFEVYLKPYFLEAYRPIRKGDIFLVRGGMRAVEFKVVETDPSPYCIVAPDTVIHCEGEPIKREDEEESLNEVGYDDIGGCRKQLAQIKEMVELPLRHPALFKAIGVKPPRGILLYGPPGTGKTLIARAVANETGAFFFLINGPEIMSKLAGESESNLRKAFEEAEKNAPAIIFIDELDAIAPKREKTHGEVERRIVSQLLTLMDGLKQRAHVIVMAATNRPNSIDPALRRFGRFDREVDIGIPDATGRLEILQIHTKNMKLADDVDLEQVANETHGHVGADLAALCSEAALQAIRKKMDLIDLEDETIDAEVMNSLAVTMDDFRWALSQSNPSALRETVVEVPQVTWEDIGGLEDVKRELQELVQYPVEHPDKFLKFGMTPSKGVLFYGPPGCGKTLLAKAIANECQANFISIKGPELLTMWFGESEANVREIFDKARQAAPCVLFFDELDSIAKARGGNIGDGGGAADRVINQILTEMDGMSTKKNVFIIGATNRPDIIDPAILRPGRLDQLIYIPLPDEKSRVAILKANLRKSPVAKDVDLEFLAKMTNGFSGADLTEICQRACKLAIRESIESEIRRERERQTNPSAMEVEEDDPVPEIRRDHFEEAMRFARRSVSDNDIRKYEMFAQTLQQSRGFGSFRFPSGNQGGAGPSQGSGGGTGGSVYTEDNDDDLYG
Wee1 degr inh: Wee1 degradation inhibitors, primary screen, cell-based, HeLa, Wee1K328M-luciferase, luminescence; Wee1-like protein kinase (Homo sapiens), P30291; HeLa Luc-Wee1K328M stability; 100% = proteasome inhibitor MG132 effect; reporter increase, % at 5 µM; hit rate 1.2% among 220,000;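 active = activation above the mean of all tested compounds plus 3 SD, set per screening run, cut at about 8.8% in these data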;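 note: cells exposed to compound for 20 h before luminescence read; 0% = DMSO alone and 100% = MG132 at 30 µM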
APP 5'UTR act: activators of APP 5'UTR luciferase reporter, primary screen, SH-SY5Y cells; SH-SY5Y APP 5'UTR luciferase reporter, luminescence; zero percent = DMSO vehicle wells; activation, % at 2 µM; hit rate 1% among 190,000;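 active = activation above a set limit, based on mean plus 3 SD of controls, cut at about 140% in these data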
Wee1 stab conf: Wee1 degradation inhibitors, confirmation, cell-based, HeLa, Wee1K328M-luciferase, luminescence, triplicate; HeLa Luc-Wee1K328M degradation; vehicle 0%, proteasome-blocked wells 100%; activation, % at 5 µM; AID 1410, 2008; shares compounds with Wee1 degr inh; hit rate 4% among 1,100; in the data active = activation above about 8.9%
Numbers without * were called inactive; · = no result given. Only some compounds are listed: those with a hit (about 4.6% of all), similar ones and a draw of the others.

SMILES	STAT1 act	Mdm2 ligase inh	NF-kB neuron act	p97 inhibitor	Wee1 degr inh	APP 5'UTR act	Wee1 stab conf
Cn1nc(C(=O)Nc2cccc(C(F)(F)F)c2)ccc1=O	96	-4	1.1	-1	11*	1	1
O=C1/C(=C\c2ccc(O)c(O)c2)C(c2ccccc2)=NN1c1ccccc1	105	-7	0.99	9	11*	9	2
NS(=O)(=O)c1ccc(NC(=O)COC(=O)C2CC(=O)N(Cc3ccccc3)C2)cc1 (centres undefined)	93	-2	1.4	1	-1	8	·
N#CC(C#N)=Cc1ccc(OCC(=O)N2CCOCC2)cc1	95	-12	0.96	1	-1	-12	·
Cc1cc(O)c(-c2cc(C(=O)Nc3cccnc3)[nH]n2)cc1C	·	-14	·	2	18*	·	4
OC1(c2ccc(Cl)c(Cl)c2)C[n+]2ccccc2N1Cc1ccccc1 (centres undefined)	·	3	·	9	-1	·	·
O=C(NCc1ccccc1)c1ccccc1C(=O)c1ncc[nH]1	99	·	·	2	-1	15	·
O=C(Oc1ccc(=O)n(-c2ccccc2)n1)c1cccc(Cl)c1	99	-16	1.3	6	11*	0	3
O=C(Nc1ccnc(-c2ccncc2)n1)C1CC1	109	-4	1.2	-3	-1	-2	·
CC(C)C(=O)Nc1nnc(SCC(=O)NCc2ccc3c(c2)OCO3)s1	97	1	0.95	5	12*	8	1
NC(=O)[C@@H]1CCCN1Cc1nc(-c2cccs2)no1	115	1	1.3	-2	11*	12	-1
CC(C)(C)NC(=O)CCc1ncc(C(F)(F)F)cc1Cl	97	4	1.4	-2	2	21	·
CC1(C)Cc2c(C#N)c(NCCO)nc(-c3ccco3)c2CO1	·	1	·	-3	18*	·	1
Cc1[nH]n(-c2ccccc2)c(=O)c1C=NC1CCCCCC1	121	-2	1.3	3	0	-6	·
O=C(CSc1nnc(-c2ccncc2)o1)N1CCCCCC1	110	2	1.2	4	13*	6	5
O=C(Cc1ccccc1)NCc1ccccn1	109	12	1.1	5	-1	12	·
C=C(C)COc1ccc(-c2[nH]ncc2Oc2ccc(OC)cc2)c(O)c1	·	-6	·	0	18*	·	4
S=C(Nc1ccccc1Cl)N1CCCCCC1	109	-10	1.6	4	0	6	·
CSc1ccccc1C(=O)NC1CCCCCC1	104	-23	1.2	5	14*	-8	2
O=C(CC1C(=O)NCCN1Cc1ccc(F)c(F)c1)NCCCn1ccnc1 (centres undefined)	102	6	1.3	2	0	16	·
COc1ccc(CN2CCC(CO)(Cc3ccccc3C(F)(F)F)CC2)c(F)c1	99	-25	0.9	2	1	-7	·
COc1ccc(/C=C(\NC(=O)c2ccccc2Cl)C(=O)NCCCC(=O)O)cc1	101	-16	1.1	3	1	1	·
COc1ccc(-c2cn3cc(C(=O)NN)ccc3n2)cc1	119	-30	1.1	0	4	67	·
Cc1ccc(O)c(-c2cc3ccccc3[nH]2)c1	101	19	1.8	2	11*	24	0
COC(=O)c1ccccc1NC(=O)C1CCCC1	90	-9	0.93	4	1	5	·
SMILES	STAT1 act	Mdm2 ligase inh	NF-kB neuron act	p97 inhibitor	Wee1 degr inh	APP 5'UTR act	Wee1 stab conf
CCCC(=O)Nc1ccccc1Sc1ncnc2scc(-c3ccccc3)c12	101	-4	1.4	3	-1	16	·
CC(=O)Nc1ccc2nc(NC(=O)c3cccs3)sc2c1	·	·	·	3	11*	·	1
O=C(Cc1ccccc1)Nc1ccccc1N1CCOCC1	100	-6	1	1	21*	-16	1
CNC(=O)C(=O)NCCc1ccc(Cl)cc1	102	-9	1.1	0	20*	10	0
O=C(CSc1nc2ccccc2c(=O)n1-c1ccc(F)cc1)Nc1ccc(Cl)c(S(=O)(=O)N2CCOCC2)c1	95	-13	0.71	6	14*	-8	4
O=C(Nc1ccccc1)c1sccc1Oc1ccc([N+](=O)[O-])cc1F	94	13	0.57	10	3	8	·
COc1ccc(NC(=O)COc2ccc(C(=O)NC3CCCc4ccccc43)cc2OC)cc1 (centres undefined)	102	-5	0.81	4	16*	-2	3
O=C(Nc1nc(-c2ccccn2)cs1)c1ccc2c(c1)OCCO2	131*	-30	2.7	3	31*	110	2
O=Cc1ccc(OC2OCCOC2Oc2ccc(C=O)cc2)cc1 (centres undefined)	103	-1	1.1	1	-4	-16	·
Brc1cc2c(cc1Br)OCCOCCOCCOCCO2	96	-10	0.9	3	19*	-23	2
COc1ccc(N(CC(=O)Nc2c(C)n(C)n(-c3ccccc3)c2=O)S(=O)(=O)c2ccc(F)cc2)cc1	91	-7	0.97	-3	13*	36	0
O=C(Nc1cccs1)Nc1ccc(Br)cc1F	109	-2	1.5	3	14*	29	-2
CCOc1ccc(-c2cc(C(=O)N3CCN(C)CC3)c3ccccc3n2)cc1	117	-32	2	-10	17*	37	1
COc1cccc(N2C(=O)[C@H]3C(C(=O)c4cnccn4)=NN[C@H]3C2=O)c1	·	·	·	7	21*	·	-1
COc1ccc2[nH]c(C)c(C(=O)CN(C)CC3OCCO3)c2c1	·	·	·	6	-3	·	·
CC(=O)NNc1nc2ccccc2s1	91	-5	1.1	3	-4	1	·
Cn1c(CCc2ccc(N)cc2)nc2ccccc21	128	-26	2.6	2	18*	131	4
CCC(CC)c1nnc(NC(=O)Cc2ccccc2[N+](=O)[O-])s1	100	9	1.1	-6	2	0	·
CCOC(=O)C1(CC2CCCCO2)CCN(C(=O)Nc2ccccc2SC)CC1 (centres undefined)	89	-30	1	2	12*	1	3
O=[N+]([O-])c1ccc(Sc2cccc[n+]2[O-])c2nonc12	·	-69	·	14	40*	·	43*
